Laboratory results as given in ChEMBL document CHEMBL1153032, “Benzhydrylquinazolinediones: novel cytosolic phospholipase A2alpha inhibitors with improved physicochemical properties” (Bioorg Med Chem, 2009).
≈ marks a conversion by molar mass, not a printed value.

Columns and labels:
MC9 [1] = assay: Inhibition of PGF2alpha production in DNP-BSA-stimulated mouse MC9 cells at 5 uM treated 15 mins before DNP-BSA challenge measured after 4 mins; format: functional
MC9 [2] = assay: Inhibition of LTB4 production in DNP-BSA-stimulated mouse MC9 cells at 5 uM treated 15 mins before DNP-BSA challenge measured after 4 mins; format: functional
[3] = Inhibition of cytosolic phospholipase A2alpha by GLU micelle assay
[4] = Lipophilicity, log D at pH 7.4; format: physicochemical; details: buffer
MC9 [5] = assay: Inhibition of PGF2alpha production in arachidonic acid-stimulated mouse MC9 cells at 5 uM treated 15 mins before arachidonic acid challenge measured after 4 mins; format: functional
[6] = Aqueous solubility after 18 hrs at pH 7.4; format: physicochemical
Summary of the method: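 Compound taken as 8 mg/mL DMSO stock; 13 µL added to 1.0 mL pH 7.4 buffer, mixed, left to settle 18 h at room temperature. Mixture filtered (0.2 µm), filtrate concentration read by UV plate reader. Solubility derived against a single-point standard.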

[7] = Permeability in buffer of pH 7.4 by PAMPA; format: ADME; details: read-out: permeability
Summary of the method: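 PAMPA: 5 mg/mL DMSO stock diluted 200-fold in pH 7.4 universal buffer (25 µg/mL) and placed in donor wells. Filter membrane coated with phosphatidylcholine in dodecane (20 mg/mL); acceptor holds pH 7.4 buffer. Sandwich left 18 h at rt. Donor, acceptor and reference concentrations read by UV. Effective permeability (Pe) calculated; triplicate runs averaged. Verapamil and theophylline run as QC standards.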

Blood = assay: Inhibition of TXB2 production in calcium ionophore A-23187-stimulated Sprague-Dawley rat whole blood after 10 mins; format: functional, tissue-based

| SMILES | IC50 [3] | logD [4] | solubility at 18 h [6] | also measured |
| --- | --- | --- | --- | --- |
| Cc1c(CCOc2ccc(C(=O)O)cc2)c2cc(Cl)ccc2n1C(c1ccccc1)c1ccccc1 | 3 µM | 6.1 | – | inhibition at 5 µM (MC9 [1]): 81%; inhibition at 5 µM (MC9 [2]): 96%; inhibition at 5 µM (MC9 [5]): -8% |
| Cc1cccc(C)c1CS(=O)(=O)NCCc1c(CCCc2ccc(C(=O)O)cc2)c2cc(Cl)ccc2n1C(c1ccccc1)c1ccccc1 | 0.014 µM | – | – | – |
| O=C(O)c1ccc(OCCCCCCCn2c(=O)n(C(c3ccccc3)c3ccccc3)c(=O)c3ccccc32)cc1 | 71 µM | – | – | – |
| CSc1ccc2c(=O)n(C(c3ccccc3)c3ccccc3)c(=O)n(C/C=C/COc3ccc(C(=O)O)cc3)c2c1 | 2 µM | 3.2 | 26 µg/mL (≈ 46 µM) | Papp [7]: 4.5 ×10⁻⁶ cm/s |
| O=C(O)c1ccc(OCCCCCCn2c(=O)n(C(c3ccccc3)c3ccccc3)c(=O)c3ccccc32)cc1 | 47 µM | – | – | – |
| O=C(O)c1ccc(OC/C=C/Cn2c(=O)n(C(c3ccccc3)c3ccccc3)c(=O)c3ccc(Sc4ccccc4)cc32)cc1 | 2.1 µM | 4.8 | – | – |
| O=C(O)c1ccc(OC/C=C/Cn2c(=O)n(C(c3ccccc3)c3ccccc3)c(=O)c3ccc(N4CCOCC4)cc32)cc1 | 2.2 µM | 2.5 | 48 µg/mL (≈ 79.5 µM) | Papp [7]: 1 ×10⁻⁶ cm/s |
| O=C(O)c1cccc(OC/C=C/Cn2c(=O)n(C(c3ccccc3)c3ccccc3)c(=O)c3ccc(Cl)cc32)c1 | 100 µM | – | – | – |
| O=C(O)c1ccc(OC/C=C/Cn2c(=O)n(C(c3ccccc3)c3ccccc3)c(=O)c3cc(Cl)ccc32)cc1 | 10 µM | – | – | – |
| O=C(O)c1ccc(OCCCCn2c(=O)n(C(c3ccccc3)c3ccccc3)c(=O)c3ccc(Cl)cc32)cc1 | 2.5 µM | – | – | – |
| O=C(O)COc1ccc(Cn2c(=O)n(C(c3ccccc3)c3ccccc3)c(=O)c3ccccc32)cc1 | 360 µM | – | – | – |
| O=C(O)c1ccc(OCCCCCn2c(=O)n(C(c3ccccc3)c3ccccc3)c(=O)c3ccccc32)cc1 | 30 µM | – | – | – |
| O=C(O)c1ccc(OC/C=C\Cn2c(=O)n(C(c3ccccc3)c3ccccc3)c(=O)c3cc(F)ccc32)cc1 | 40 µM | – | – | – |
| Nc1ccc2c(=O)n(C(c3ccccc3)c3ccccc3)c(=O)n(C/C=C/COc3ccc(C(=O)O)cc3)c2c1 | 9 µM | 1.7 | > 100 µg/mL | Papp [7]: 0.4 ×10⁻⁶ cm/s |
| O=C(O)c1ccc(OC/C=C\Cn2c(=O)n(C(c3ccccc3)c3ccccc3)c(=O)c3ccccc32)cc1 | 44 µM | – | – | – |
| O=C(O)c1ccc(Cn2c(=O)c3cc(Cl)ccc3n(C(c3ccccc3)c3ccccc3)c2=O)cc1 | 90 µM | – | – | – |
| O=C(O)c1ccc(OC/C=C/Cn2c(=O)n(C(c3ccccc3)c3ccccc3)c(=O)c3ccc(-n4cncn4)cc32)cc1 | 1.1 µM | 1.4 | > 100 µg/mL | inhibition at 5 µM (MC9 [1]): 102%; inhibition at 5 µM (MC9 [2]): 100%; IC50 (Blood): 11 µM; inhibition at 5 µM (MC9 [5]): -28%; Papp [7]: 1.6 ×10⁻⁶ cm/s |
| O=C(O)c1ccc(OC/C=C/Cn2c(=O)n(C(c3ccccc3)c3ccccc3)c(=O)c3ccc(N4CCSCC4)cc32)cc1 | 2.4 µM | 3.6 | – | – |
| COc1ccc2c(=O)n(C(c3ccccc3)c3ccccc3)c(=O)n(C/C=C/COc3ccc(C(=O)O)cc3)c2c1 | 3 µM | 2.8 | 40 µg/mL (≈ 72.9 µM) | inhibition at 5 µM (MC9 [1]): 74%; inhibition at 5 µM (MC9 [2]): 99%; IC50 (Blood): 9 µM; inhibition at 5 µM (MC9 [5]): -98%; Papp [7]: 1.8 ×10⁻⁶ cm/s |
| CS(=O)(=O)c1ccc2c(=O)n(C(c3ccccc3)c3ccccc3)c(=O)n(C/C=C/COc3ccc(C(=O)O)cc3)c2c1 | 15 µM | 1.4 | > 100 µg/mL | Papp [7]: 0.3 ×10⁻⁶ cm/s |
| O=C(O)Cc1coc(-c2ccc(Cn3c(=O)n(C(c4ccccc4)c4ccccc4)c(=O)c4ccccc43)cc2)n1 | 140 µM | – | – | – |
| O=C(O)c1ccc(OC/C=C/Cn2c(=O)n(C(c3ccccc3)c3ccccc3)c(=O)c3ccc([N+](=O)[O-])cc32)cc1 | 1 µM | 2.4 | 34 µg/mL (≈ 60.3 µM) | inhibition at 5 µM (MC9 [1]): 30%; inhibition at 5 µM (MC9 [2]): 97%; IC50 (Blood): 13 µM; inhibition at 5 µM (MC9 [5]): -12%; Papp [7]: 2.6 ×10⁻⁶ cm/s |
| O=C(O)c1ccc(OCCn2c(=O)n(C(c3ccccc3)c3ccccc3)c(=O)c3ccc(Cl)cc32)cc1 | 10 µM | – | – | – |
| O=C(O)c1ccc(OCCn2c(=O)c3ccccc3n(C(c3ccccc3)c3ccccc3)c2=O)cc1 | 10 µM | – | – | – |
| O=C(O)c1ccc(OCCn2c(=O)c3ccccc3n(Cc3ccccc3)c2=O)cc1 | > 100 µM | – | – | – |

| SMILES | IC50 [3] | logD [4] | solubility at 18 h [6] | also measured |
| --- | --- | --- | --- | --- |
| O=C(O)c1ccc(OC/C=C\Cn2c(=O)c3ccccc3n(C(c3ccccc3)c3ccccc3)c2=O)cc1 | 25 µM | – | 37 µg/mL (≈ 71.4 µM) | – |
| O=C(O)Cc1ccc(Cn2c(=O)n(C(c3ccccc3)c3ccccc3)c(=O)c3ccccc32)cc1 | 260 µM | – | – | – |
| O=C(O)c1ccc(OC/C=C/Cn2c(=O)n(C(c3ccccc3)c3ccccc3)c(=O)c3ccc(Oc4ccccc4)cc32)cc1 | 1.6 µM | 4.8 | 15 µg/mL (≈ 24.6 µM) | – |
| O=C(O)c1ccc(OC/C=C/Cn2c(=O)n(C(c3ccccc3)c3ccccc3)c(=O)c3cc(F)ccc32)cc1 | 6 µM | – | – | – |
| O=C(O)c1ccc(OCCn2c(=O)c3ccc(Cl)cc3n(C(c3ccccc3)c3ccccc3)c2=O)cc1 | 4 µM | 3.3 | – | inhibition at 5 µM (MC9 [1]): 61%; inhibition at 5 µM (MC9 [2]): 93%; inhibition at 5 µM (MC9 [5]): 0% |
| COC(=O)C1CCN(c2ccc3c(=O)n(C(c4ccccc4)c4ccccc4)c(=O)n(C/C=C/COc4ccc(C(=O)O)cc4)c3c2)CC1 | 1.8 µM | 3.3 | 30 µg/mL (≈ 45.5 µM) | Papp [7]: 1 ×10⁻⁶ cm/s |
| O=C(O)c1ccc(OC/C=C\Cn2c(=O)n(C(c3ccccc3)c3ccccc3)c(=O)c3cc(Br)ccc32)cc1 | 30 µM | – | – | – |
| O=C(O)c1ccc(OC/C=C/Cn2c(=O)n(C(c3ccccc3)c3ccccc3)c(=O)c3cc(Br)ccc32)cc1 | 9 µM | – | – | – |
| O=C(O)c1ccc(OC/C=C/Cn2c(=O)n(C(c3ccccc3)c3ccccc3)c(=O)c3ccccc32)cc1 | 3 µM | – | – | inhibition at 5 µM (MC9 [1]): 52%; inhibition at 5 µM (MC9 [2]): 97%; IC50 (Blood): 14 µM |
| O=C(O)c1ccc(OC/C=C\Cn2c(=O)c3ccc(Cl)cc3n(C(c3ccccc3)c3ccccc3)c2=O)cc1 | 60 µM | – | 51 µg/mL (≈ 92.2 µM) | – |
| O=C(O)Cc1ccc(Cn2c(=O)c3cc(Br)ccc3n(C(c3ccccc3)c3ccccc3)c2=O)cc1 | 12 µM | – | – | – |
| O=C(O)c1ccc(OC/C=C/Cn2c(=O)n(C(c3ccccc3)c3ccccc3)c(=O)c3ccc(F)cc32)cc1 | 1.4 µM | 2.9 | – | inhibition at 5 µM (MC9 [1]): 83%; inhibition at 5 µM (MC9 [2]): 99%; IC50 (Blood): 6 µM; inhibition at 5 µM (MC9 [5]): -27% |
| O=C(O)c1ccc(OC/C=C/Cn2c(=O)c3ccc(Cl)cc3n(C(c3ccccc3)c3ccccc3)c2=O)cc1 | 4.5 µM | – | 28 µg/mL (≈ 50.6 µM) | – |
| O=C(O)c1ccc(OC/C=C/Cn2c(=O)c3ccccc3n(C(c3ccccc3)c3ccccc3)c2=O)cc1 | 2 µM | – | 51 µg/mL (≈ 98.3 µM) | inhibition at 5 µM (MC9 [1]): 61%; inhibition at 5 µM (MC9 [2]): 98%; IC50 (Blood): 12 µM; inhibition at 5 µM (MC9 [5]): -15% |
| O=C(O)c1ccc(Cn2c(=O)c3ccc(Cl)cc3n(C(c3ccccc3)c3ccccc3)c2=O)cc1 | 80 µM | – | – | – |
| O=C(O)c1ccc(OC/C=C\Cn2c(=O)n(C(c3ccccc3)c3ccccc3)c(=O)c3ccc(Cl)cc32)cc1 | 30 µM | – | – | – |
| Cc1ccc2c(=O)n(C(c3ccccc3)c3ccccc3)c(=O)n(C/C=C/COc3ccc(C(=O)O)cc3)c2c1 | 2.8 µM | 3.2 | 40 µg/mL (≈ 75.1 µM) | Papp [7]: 2 ×10⁻⁶ cm/s |
| O=C(O)C1CC1Cn1c(=O)c2cc(Br)ccc2n(C(c2ccccc2)c2ccccc2)c1=O (stereo unspecified) | 120 µM | – | – | – |
| O=C(O)c1ccc(OC/C=C/Cn2c(=O)c3cc(F)ccc3n(C(c3ccccc3)c3ccccc3)c2=O)cc1 | 5.6 µM | – | 42 µg/mL (≈ 78.3 µM) | – |
| O=C(O)c1ccc(OC/C=C\Cn2c(=O)n(C(c3ccccc3)c3ccccc3)c(=O)c3cc(Cl)ccc32)cc1 | 40 µM | – | – | – |
| O=C(O)c1ccc(OC/C=C/Cn2c(=O)n(C(c3ccccc3)c3ccccc3)c(=O)c3ccc(Cl)cc32)cc1 | 1 µM | – | – | inhibition at 5 µM (MC9 [1]): 99%; inhibition at 5 µM (MC9 [2]): 98%; IC50 (Blood): 11 µM; inhibition at 5 µM (MC9 [5]): -45% |
| O=C(O)c1ccc(OCCCn2c(=O)n(C(c3ccccc3)c3ccccc3)c(=O)c3ccccc32)cc1 | 50 µM | – | – | – |
| O=C(O)CCCOc1ccc(Cn2c(=O)n(C(c3ccccc3)c3ccccc3)c(=O)c3ccccc32)cc1 | 40 µM | – | – | – |
| O=C(O)c1ccc(CCCc2c(CCNS(=O)(=O)Cc3ccc(Cl)c(Cl)c3)n(C(c3ccccc3)c3ccccc3)c3ccc(Cl)cc23)cc1 [EFIPLADIB] | 0.04 µM | – | – | – |
